# Assay results from different studies.
# Protocols differ between the studies behind these lines.
# Cell line: MRC5
# Effect on: cell growth or viability
SMILES,method,time,IC50 [µM]
CCCCC/C=C/C(=O)CCc1ccc(O)c(OC)c1,SRB,,18.5
COc1c2c(cc3c1OCO3)[C@]13C=C[C@H](OC)C[C@H]1N(C2)C[C@H]3OC(=O)c1cccc(C)c1,WST-1,,> 10
CC(C)=CCC/C(C)=C/COc1ccc2ccc(=O)oc2c1,MTT,72 h,> 100
COc1ccc(C(=O)O[C@@H]2CN3Cc4c(cc5c(c4OC)OCO5)[C@@]24C=C[C@H](OC)C[C@@H]34)cc1,WST-1,,> 10
COc1cc2ccc(=O)oc2cc1OC,MTT,72 h,> 100
O=C(/C=C/C=C/c1ccc2c(c1)OCO2)N1CCCCC1,SRB,,136
O=C([O-])c1ccc(-n2nc(-c3ccccc3O)nc2-c2ccccc2[O-])cc1.O=C([O-])c1ccc(-n2nc(-c3ccccc3O)nc2-c2ccccc2[O-])cc1.[Ti+4],MTT,72 h,25
COc1cccc(C(=O)O[C@@H]2CN3Cc4c(cc5c(c4OC)OCO5)[C@@]24C=C[C@H](OC)C[C@@H]34)c1,WST-1,,> 10
CC(=O)O[C@H]1C(=O)[C@@]2(C)[C@H]([C@H](OC(=O)c3ccccc3)[C@]3(O)C[C@H](OC(=O)[C@H](O)[C@@H](NC(=O)c4ccccc4)c4ccccc4)C(C)=C1C3(C)C)[C@]1(OC(C)=O)CO[C@@H]1C[C@@H]2O,SRB,,0.0141
Oc1ccccc1-c1n[nH]c(-c2ccccc2O)n1,MTT,72 h,> 100
